Values joined by “and” are separate entries in the source; they are usually repeats but may differ in a detail not shown here. Equal values may be shown once.
System: U2OS
Assay: Multiplex assay against U2OS
Type: toxicity, cell-based
Details: human
In short: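 On a CQ1 microscope at 37°C and 5% CO2, live cells were imaged after compound addition. They had been stained at seeding with Hoechst33342, BioTracker Green Microtubule Cytoskeleton Dye, MitoTracker Red and Annexin V Alexa Fluor 680. CellPathfinder machine-learning gating assigned cells to Hoechst high-intensity objects or normal cells, normal cells to healthy, pyknosed or fragmented nuclei, and pyknosed cells to mitotic or apoptotic. Tubulin, mitochondrial-mass and membrane-permeability phenotypes are per cents of healthy-nucleus cells.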

[1] = 12 h, 1 µM, compound concentration 1 uM, replicate 1
[2] = 12 h, 1 µM, compound concentration 1 uM, replicate 2
[3] = 12 h, 10 µM, compound concentration 10 uM, replicate 1
[4] = 12 h, 10 µM, compound concentration 10 uM, replicate 2
[5] = 24 h, 1 µM, compound concentration 1 uM, replicate 1
[6] = 24 h, 1 µM, compound concentration 1 uM, replicate 2
[7] = 24 h, 10 µM, compound concentration 10 uM, replicate 1
[8] = 24 h, 10 µM, compound concentration 10 uM, replicate 2

CNC(=O)Nc1ccc2c(c1)[C@@]1(CC2)OC(=O)N(CC(=O)N(Cc2ccc(F)cc2)[C@@H](C)C(F)(F)F)C1=O [A-486]
Population Apoptotic (%) [1]: 47% | Population Fragmented Nuclei (%) [1]: 4% | Population Healthy Nuclei (%) [1]: 81% | Population Hoechst High Intensity Objects (%) [1]: 4% | Population Membrane Permeable-Phenotype (%) [1]: 63% | Population Mitochondria Different-Phenotype (%) [1]: 11% | Population Mitotic Cells (%) [1]: 52% | Population Normal (%) [1]: 95% | Population Pyknosed Nuclei (%) [1]: 14% | Population Tubulin-Different-Phenotype (%) [1]: 57% | Total Cell Count [1]: 248 | Population Apoptotic (%) [2]: 75% | Population Fragmented Nuclei (%) [2]: 7% | Population Healthy Nuclei (%) [2]: 88% | Population Hoechst High Intensity Objects (%) [2]: 11% | Population Membrane Permeable-Phenotype (%) [2]: 59% | Population Mitochondria Different-Phenotype (%) [2]: 19% | Population Mitotic Cells (%) [2]: 25% | Population Normal (%) [2]: 88% | Population Pyknosed Nuclei (%) [2]: 4% | Population Tubulin-Different-Phenotype (%) [2]: 60% | Total Cell Count [2]: 105 | Population Apoptotic (%) [3]: 27% | Population Fragmented Nuclei (%) [3]: 3% | Population Healthy Nuclei (%) [3]: 85% | Population Hoechst High Intensity Objects (%) [3]: 1% | Population Membrane Permeable-Phenotype (%) [3]: 9% | Population Mitochondria Different-Phenotype (%) [3]: 19% | Population Mitotic Cells (%) [3]: 72% | Population Normal (%) [3]: 99% | Population Pyknosed Nuclei (%) [3]: 11% | Population Tubulin-Different-Phenotype (%) [3]: 12% | Total Cell Count [3]: 201 | Population Apoptotic (%) [4]: 33% | Population Fragmented Nuclei (%) [4]: 6% | Population Healthy Nuclei (%) [4]: 83% | Population Hoechst High Intensity Objects (%) [4]: 11% | Population Membrane Permeable-Phenotype (%) [4]: 21% | Population Mitochondria Different-Phenotype (%) [4]: 26% | Population Mitotic Cells (%) [4]: 66% | Population Normal (%) [4]: 88% | Population Pyknosed Nuclei (%) [4]: 10% | Population Tubulin-Different-Phenotype (%) [4]: 28% | Total Cell Count [4]: 102 | Population Apoptotic (%) [5]: 33% | Population Fragmented Nuclei (%) [5]: 3% | Population Healthy Nuclei (%) [5]: 89% | Population Hoechst High Intensity Objects (%) [5]: 4% | Population Membrane Permeable-Phenotype (%) [5]: 45% | Population Mitochondria Different-Phenotype (%) [5]: 14% | Population Mitotic Cells (%) [5]: 66% | Population Normal (%) [5]: 95% | Population Pyknosed Nuclei (%) [5]: 6% | Population Tubulin-Different-Phenotype (%) [5]: 30% | Total Cell Count [5]: 329 | Population Apoptotic (%) [6]: 75% | Population Fragmented Nuclei (%) [6]: 7% | Population Healthy Nuclei (%) [6]: 88% | Population Hoechst High Intensity Objects (%) [6]: 7% | Population Membrane Permeable-Phenotype (%) [6]: 44% | Population Mitochondria Different-Phenotype (%) [6]: 18% | Population Mitotic Cells (%) [6]: 25% | Population Normal (%) [6]: 92% | Population Pyknosed Nuclei (%) [6]: 3% | Population Tubulin-Different-Phenotype (%) [6]: 27% | Total Cell Count [6]: 115 | Population Apoptotic (%) [7]: 46% | Population Fragmented Nuclei (%) [7]: 2% | Population Healthy Nuclei (%) [7]: 92% | Population Hoechst High Intensity Objects (%) [7]: 0% | Population Membrane Permeable-Phenotype (%) [7]: 5% | Population Mitochondria Different-Phenotype (%) [7]: 14% | Population Mitotic Cells (%) [7]: 53% | Population Normal (%) [7]: 99% | Population Pyknosed Nuclei (%) [7]: 5% | Population Tubulin-Different-Phenotype (%) [7]: 17% | Total Cell Count [7]: 277 | Population Apoptotic (%) [8]: 40% | Population Fragmented Nuclei (%) [8]: 5% | Population Healthy Nuclei (%) [8]: 90% | Population Hoechst High Intensity Objects (%) [8]: 9% | Population Membrane Permeable-Phenotype (%) [8]: 14% | Population Mitochondria Different-Phenotype (%) [8]: 33% | Population Mitotic Cells (%) [8]: 60% | Population Normal (%) [8]: 90% | Population Pyknosed Nuclei (%) [8]: 4% | Population Tubulin-Different-Phenotype (%) [8]: 37% | Total Cell Count [8]: 126

Cc1cc(NC(=O)c2cccc(S(F)(F)(F)(F)F)c2)cc(-n2ccn3nc(-c4cccnc4)cc23)c1 [BAY-309]
Population Apoptotic (%) [3]: 25% and 23% | Population Fragmented Nuclei (%) [3]: 4% | Population Healthy Nuclei (%) [3]: 87% and 78% | Population Hoechst High Intensity Objects (%) [3]: 0% and 3% | Population Membrane Permeable-Phenotype (%) [3]: 46% and 55% | Population Mitochondria Different-Phenotype (%) [3]: 30% and 60% | Population Mitotic Cells (%) [3]: 75% and 76% | Population Normal (%) [3]: 99% and 96% | Population Pyknosed Nuclei (%) [3]: 7% and 16% | Population Tubulin-Different-Phenotype (%) [3]: 67% | Total Cell Count [3]: 108 and 233 | Population Apoptotic (%) [4]: 37% and 56% | Population Fragmented Nuclei (%) [4]: 8% and 9% | Population Healthy Nuclei (%) [4]: 82% and 67% | Population Hoechst High Intensity Objects (%) [4]: 9% and 5% | Population Membrane Permeable-Phenotype (%) [4]: 53% and 49% | Population Mitotic Cells (%) [4]: 62% and 43% | Population Normal (%) [4]: 90% and 94% | Population Pyknosed Nuclei (%) [4]: 9% and 22% | Population Tubulin-Different-Phenotype (%) [4]: 61% and 100% | Total Cell Count [4]: 185 | Population Apoptotic (%) [7]: 50% and 61% | Population Fragmented Nuclei (%) [7]: 8% and 6% | Population Healthy Nuclei (%) [7]: 85% and 70% | Population Hoechst High Intensity Objects (%) [7]: 5% and 3% | Population Membrane Permeable-Phenotype (%) [7]: 42% and 56% | Population Mitotic Cells (%) [7]: 50% and 38% | Population Normal (%) [7]: 95% and 96% | Population Tubulin-Different-Phenotype (%) [7]: 53% | Total Cell Count [7]: 140 and 230 | Population Apoptotic (%) [8]: 95% and 37% | Population Fragmented Nuclei (%) [8]: 15% and 7% | Population Healthy Nuclei (%) [8]: 60% and 84% | Population Hoechst High Intensity Objects (%) [8]: 9% and 6% | Population Membrane Permeable-Phenotype (%) [8]: 74% and 40% | Population Mitochondria Different-Phenotype (%) [8]: 83% and 30% | Population Normal (%) [8]: 90% and 93% | Population Tubulin-Different-Phenotype (%) [8]: 100% and 40% | Total Cell Count [8]: 108 and 215
